DAT uptake mod: changed hDAT dopamine uptake under cocaine IC80, either direction, primary screen, cocaine antagonist project, cell-based, LLC-PK1 hDAT, [14C]-dopamine uptake, MLSMR; hit rate 1.3% among 110,000; LLC-PK1 hDAT cells, [14C]-dopamine uptake with cocaine IC80; actives deviate in either direction; B-score at 10 µM;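 active = Z score or B-score, a plate-position-corrected score, falls beyond the plate's 99.7% confidence bounds, in either direction; inactive = both scores lie inside the 99.7% bounds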
Cav32 inh: Cav3.2 calcium influx blockers – cell-based, Fluo-4 calcium fluorescence, FDSS, MLSMR library, primary screen | Cav3.2-expressing cells; active compounds read low | hit rate 4% among 100,000 | AID 449739, 2010 | Voltage-dependent T-type calcium channel subunit alpha-1H (Homo sapiens), O95180 | B-score at 10 µM;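 active = single-dose well whose peak fluorescence ratio is a statistical outlier from its plate by either plate-standardised score or position-corrected B-score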
Target sequence (O95180 whole entry, looked up): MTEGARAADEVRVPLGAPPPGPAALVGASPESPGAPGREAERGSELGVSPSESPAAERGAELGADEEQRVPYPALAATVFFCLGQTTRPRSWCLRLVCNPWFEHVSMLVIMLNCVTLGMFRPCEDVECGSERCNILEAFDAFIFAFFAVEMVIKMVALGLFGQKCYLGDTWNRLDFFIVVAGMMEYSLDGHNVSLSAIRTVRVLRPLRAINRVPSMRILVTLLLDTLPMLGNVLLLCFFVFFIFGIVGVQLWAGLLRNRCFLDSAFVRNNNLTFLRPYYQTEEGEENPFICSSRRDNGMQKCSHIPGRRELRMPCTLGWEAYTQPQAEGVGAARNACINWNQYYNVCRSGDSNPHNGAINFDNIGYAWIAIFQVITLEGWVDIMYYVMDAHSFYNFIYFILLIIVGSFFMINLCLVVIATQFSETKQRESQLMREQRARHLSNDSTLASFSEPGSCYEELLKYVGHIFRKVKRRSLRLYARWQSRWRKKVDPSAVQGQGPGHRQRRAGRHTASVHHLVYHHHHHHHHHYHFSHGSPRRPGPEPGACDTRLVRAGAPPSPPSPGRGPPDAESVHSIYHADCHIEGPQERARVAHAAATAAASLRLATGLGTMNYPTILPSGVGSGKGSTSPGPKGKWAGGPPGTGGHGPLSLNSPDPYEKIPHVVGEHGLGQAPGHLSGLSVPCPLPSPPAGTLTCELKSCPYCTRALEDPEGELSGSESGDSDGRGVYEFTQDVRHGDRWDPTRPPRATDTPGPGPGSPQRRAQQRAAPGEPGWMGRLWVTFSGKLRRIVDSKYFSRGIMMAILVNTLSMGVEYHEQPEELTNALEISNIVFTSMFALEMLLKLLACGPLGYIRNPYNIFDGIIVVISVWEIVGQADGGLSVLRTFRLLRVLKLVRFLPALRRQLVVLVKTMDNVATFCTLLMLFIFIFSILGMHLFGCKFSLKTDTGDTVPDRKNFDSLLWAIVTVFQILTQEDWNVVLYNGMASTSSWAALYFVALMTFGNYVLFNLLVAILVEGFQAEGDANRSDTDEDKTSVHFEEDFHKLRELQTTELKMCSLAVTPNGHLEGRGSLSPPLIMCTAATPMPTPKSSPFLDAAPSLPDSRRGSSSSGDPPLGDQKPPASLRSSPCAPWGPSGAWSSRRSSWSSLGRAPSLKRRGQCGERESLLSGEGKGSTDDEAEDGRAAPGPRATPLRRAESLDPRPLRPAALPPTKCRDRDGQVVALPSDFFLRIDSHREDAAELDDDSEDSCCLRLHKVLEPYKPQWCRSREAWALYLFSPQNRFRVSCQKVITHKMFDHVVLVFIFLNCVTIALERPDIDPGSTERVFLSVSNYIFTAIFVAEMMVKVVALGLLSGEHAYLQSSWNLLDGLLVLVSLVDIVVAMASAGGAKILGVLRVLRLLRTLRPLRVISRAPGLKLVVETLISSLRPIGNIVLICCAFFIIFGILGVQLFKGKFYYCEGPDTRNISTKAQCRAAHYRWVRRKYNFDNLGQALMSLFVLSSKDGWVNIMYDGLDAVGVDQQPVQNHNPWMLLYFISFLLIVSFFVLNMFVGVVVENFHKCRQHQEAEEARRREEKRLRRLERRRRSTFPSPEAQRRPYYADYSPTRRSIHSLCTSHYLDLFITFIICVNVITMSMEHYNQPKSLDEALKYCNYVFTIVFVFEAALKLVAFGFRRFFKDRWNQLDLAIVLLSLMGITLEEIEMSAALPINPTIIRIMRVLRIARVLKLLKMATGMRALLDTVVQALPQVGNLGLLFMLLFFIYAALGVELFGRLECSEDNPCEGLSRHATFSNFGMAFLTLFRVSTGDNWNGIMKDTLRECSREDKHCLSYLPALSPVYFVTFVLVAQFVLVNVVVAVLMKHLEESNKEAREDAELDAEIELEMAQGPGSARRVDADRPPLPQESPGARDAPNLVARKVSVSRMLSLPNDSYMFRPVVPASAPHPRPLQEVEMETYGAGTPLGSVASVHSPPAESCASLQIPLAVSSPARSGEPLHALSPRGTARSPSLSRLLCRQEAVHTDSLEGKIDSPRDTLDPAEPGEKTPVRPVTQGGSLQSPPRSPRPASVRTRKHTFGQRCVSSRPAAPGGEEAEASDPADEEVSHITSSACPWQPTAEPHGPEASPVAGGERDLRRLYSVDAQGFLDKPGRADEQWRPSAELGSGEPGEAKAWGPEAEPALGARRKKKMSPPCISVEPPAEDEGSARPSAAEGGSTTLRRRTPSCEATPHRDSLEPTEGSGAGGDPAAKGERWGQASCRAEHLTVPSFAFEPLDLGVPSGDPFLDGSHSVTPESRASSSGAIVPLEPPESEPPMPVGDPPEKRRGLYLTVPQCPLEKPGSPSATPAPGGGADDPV
EphB4 ephrin blk: EphB4-ephrin-B2 interaction antagonists, primary screen, biochemical, TNYL-RAW peptide probe, fluorescence polarization; Ephrin type-B receptor 4 (Homo sapiens), P54760; EphB4 LBD / TNYL-RAW-Alexa532 peptide; inhibition, % at 7 µM; hit rate 0.15% among 97,000;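 active = inhibition above the screen-wide mean inhibition plus 3 SD, cut at about 15% in these data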
Rev-RRE block: HIV-1 Rev-RRE binding inhibitors, primary screen, biochemical, FRET, protein-RNA interaction. P05866. AID 704, 2007. inhibition, % at 8 µM. Rev peptide-RRE RNA binding. hit rate 0.79% among 97,000;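 active = inhibition above the screen-wide mean plus 3 SD, cut at about 35% in these data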
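Assay system: Labelled RRE RNA duplex and labelled Rev peptide | Times: 5 min preincubation and 15 min binding, 25 °C | Detection: FRET, ex 480 nm, em 540 and 671 nm | Evaluation: % inhibition of FRET ratio versus controls | Benchmarks: DMSO wells as 0% and neomycin B wells as 100% inhibition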
A number is an active result; . = inactive; / = not tested or not shown; [ ] = dose if it differs, or a comment. Shown are actives, neighbours in structure and some others; about 5.4% of the full set was active somewhere.

SMILES	DAT uptake mod	Cav32 inh	EphB4 ephrin blk	Rev-RRE block
Cc1cc(C)c(OCC(=O)Nc2cccc(NC(=O)c3ccco3)c2)c(Br)c1	.	-4.4	/	/
CC(NC(=O)CCCCCN1C(=O)c2ccccc2C1=O)c1ccc2c(c1)CCCC2 (stereo unspecified)	.	-3.7	.	.
Cc1cc(C)nc(N2CCCC(C(=O)NCc3ccccc3)C2)n1 (stereo unspecified)	.	.	29	.
CCCN(CC(=O)c1cc(C)n(C)c1C)S(=O)(=O)c1cccc(C(F)(F)F)c1	.	-4.42	.	.
COc1cccc(NC2c3ccccc3C(=O)N2Cc2ccco2)c1 (stereo unspecified)	.	.	.	.
CCOc1ccc(N2C(=O)C(Cl)=C(Nc3ccccc3O)C2=O)cc1	.	.	.	36.9
COc1ccc(-n2c(SCC(=O)Nc3nccs3)nnc2-c2ccccc2)cc1	.	.	.	.
Cc1ccc2[nH]c(C(=O)O)c(NC(=O)CN3CCN(c4cccc(C)c4C)CC3)c2c1	.	-4.95	.	.
O=C(NCc1ccccn1)C1Nc2ccc(C(F)(F)F)cc2C2C=CCC12 (stereo unspecified)	.	.	/	/
CCOC(=O)N1CCC(NC(=O)CCc2c(C)nc3c(c(C)nn3C(C)(C)C)c2C)CC1	.	.	.	.
CCOC(=O)/C(C#N)=C1/C=CN(c2ccc(C)cc2)C=N1	.	.	.	.
Cc1ccc(-n2c(Cc3cccn3C)nnc2SCC(=O)N2CCc3ccccc32)cc1	.	-3.3	.	.
CCN(CC)S(=O)(=O)c1cccc(C(=O)Nc2cc(C)cc(C)c2)c1	.	-3.4	.	.
CCOC(=O)Nc1sc2nc(C)cc(C)c2c1-n1cccc1	.	.	.	.
Cc1ccc(CNC(=O)CCOc2ccc(C(C)(C)C)cc2)cc1	.	.	.	.
COc1ccccc1C(=O)Nc1cc2ccccc2oc1=O	.	.	.	.
Cc1ccc(-n2nnnc2SCC(=O)Nc2ccccc2N2CCCCC2)cc1C	.	-4.1	.	.
CC(=O)n1nc(-c2ccccc2)nc1NCc1ccc(F)cc1	.	-4.6	.	.
CCCCCCc1cc2cc(-c3nnc(-c4cc(OC)c(OC)c(OC)c4)o3)c(=O)oc2cc1O	.	.	.	135[fluorescence artefact?]
O=C1c2oc3ccc(F)cc3c(=O)c2C(c2ccccc2)N1CC1CCCO1 (stereo unspecified)	.	.	.	.
COc1ccc(-n2c(Cc3ccccc3)nnc2SCC(=O)N2CCCc3ccccc32)cc1	.	-8.5	.	.
COc1ccc(-n2c(Cc3cccn3C)nnc2SCC(=O)Nc2cccc(C)c2C)cc1	.	-4.03	.	.
COc1cccc(NC(=O)CSc2nnc(-c3cc(C)n(-c4ccccc4)c3C)o2)c1	.	-3.6	.	.
Cc1nc2ccccc2c(=O)n1NC(=O)c1c(O)c2c(n(CC(C)C)c1=O)CCCC2	.	-11	.	.
O=C1CS/C(=N\C(=O)N2c3ccccc3Sc3ccccc32)N1	.	.	.	.
SMILES	DAT uptake mod	Cav32 inh	EphB4 ephrin blk	Rev-RRE block
COc1ccc(C2=Nn3c(nnc3-c3ccc(OC)cc3)SC2)cc1	.	-7.2	.	.
O=C(O)c1cc(Cl)c2ccccc2c1O	.	-6.7	.	.
CCc1ccccc1NC(=O)Cn1nc(C(F)(F)F)cc1C1CC1	.	.	.	.
COc1cccc(-c2csc(N3CCN(C(=S)Nc4ccccc4)CC3)n2)c1	.	.	.	.
O=C(CCCCCCN1C(=O)c2ccccc2C1=O)N1CCC(c2ccccc2)C1 (stereo unspecified)	3.4	-4.3	.	.
Cc1cc([N+](=O)[O-])c(NCCCCCCO)c([N+](=O)[O-])c1	.	.	.	.
CCOc1cccc(C(=O)NC2CCCCC2)c1	.	.	.	.
CC1Cc2nc(SCC(=O)c3ccccc3)n(Cc3ccccc3)c(=O)c2S1 (stereo unspecified)	.	-6.3	.	.
CCCCc1ccc(N2C(=O)[C@@H]3C(CC(N)=O)NC4(C(=O)Nc5ccc(F)cc54)[C@@H]3C2=O)cc1 (stereo partly specified)	.	.	.	.
O=C(/C=C/c1ccccc1)NC(NC(=S)Nc1cc(Cl)ccc1Cl)C(Cl)(Cl)Cl (stereo unspecified)	.	.	.	.
COC(=O)c1cc[n+](CC(=O)c2ccccc2)cc1	.	.	.	.
O=C(Nc1ccc(Cl)cc1)OCc1cn(-c2ccc(Cl)cc2)nn1	.	-4.5	.	.
O=C(c1cc2ccccc2oc1=O)N(Cc1ccco1)CC1CCCO1 (stereo unspecified)	.	.	.	.
N#Cc1c(-c2ccccc2)c(-c2ccccc2)nn(CC(=O)NNC(=O)Nc2ccc(Cl)c(Cl)c2)c1=O	.	-6.51	.	.
O=C(NC(Cc1ccccc1)C(=O)O)/C(=C\c1ccco1)NC(=O)c1ccc(Br)cc1 (stereo unspecified)	/	/	.	.
O=C1c2[nH]nc(-c3ccccc3O)c2C(c2ccc(F)cc2)N1Cc1ccco1 (stereo unspecified)	.	-4.46	.	.
O=C(CN(C1CC1)S(=O)(=O)c1ccc(S(=O)(=O)NC2CCCCC2)cc1)Nc1ccccc1	.	-11.7	.	.
COc1ccccc1CNC(=O)c1cnc2sccn2c1=O	.	/	/	/
CCSc1nnc(NC(=O)c2cccs2)s1	.	.	/	/
O=C(O)CCC(=O)Nc1nnc(C(F)(F)F)s1	.	.	.	.
COCCNC(=O)Cn1cnc2c1c(=O)n(C)c(=O)n2C	.	-5.3	.	.
O=C(CCl)Nc1cccn2ncnc12	.	.	.	.
CC(C)CC(NC(=O)C1CCCCC1)C(=O)N1CCN(c2ccccn2)CC1 (stereo unspecified)	.	.	.	.
O=C(Nc1c(Cl)cc(Cl)cc1C(=O)NCCN1CCOCC1)c1ccc(Cl)cc1Cl	.	.	.	.
COCCn1c(=NC(=O)c2ccc3c(c2)OCO3)c(C#N)cc2c(=O)n3cccc(C)c3nc21	-2.2	.	.	.
SMILES	DAT uptake mod	Cav32 inh	EphB4 ephrin blk	Rev-RRE block
COc1ccc(-n2c(Cc3cccn3C)nnc2SCC(=O)Nc2ccccc2C)cc1	.	-6.4	.	.
CCc1nnc(NC(=O)C2COc3ccccc3O2)s1 (stereo unspecified)	.	.	.	.
COC/C=C/C1=CC2=CC(=O)C(C)(O)C(=O)C2=CO1 (stereo unspecified)	.	.	/	/
O=c1c2ccccc2c(-c2ccc(Cl)cc2)nn1-c1ccccc1	.	/	.	.
O=C(Nc1ccccc1)NC1(C(=O)NCc2cccs2)CCCCC1	.	.	.	.
Cc1nc2c(-c3ccc(F)cc3)c(C)nn2c(C)c1CCC(=O)N1CCN(c2ccccc2)CC1	.	.	.	.
CCOc1ccc(N(C(C)C(=O)NC(C)CC)S(C)(=O)=O)cc1 (stereo unspecified)	.	.	.	.
Cc1c(Cl)c([N+](=O)[O-])nn1CC(=O)NC(C)C1CC2CCC1C2 (stereo unspecified)	.	-8.2	.	.
O=C(CCSc1nc(-c2ccco2)cc(C(F)(F)F)n1)N1CCCc2ccccc21	.	-3.6	.	.

High-throughput results deposited in PubChem by several laboratories.
